In ChEMBL document CHEMBL1132919, “Structure-activity studies for a novel series of tricyclic substituted hexahydrobenz[e]isoindole alpha(1A) adrenoceptor antagonists as potential agents for the symptomatic treatment of benign prostatic hyperplasia (BPH)” (J Med Chem, 2000):

Tests used:
[1] = molecular target: T1, Alpha-1D adrenergic receptor (Rattus norvegicus, UniProt P23944); assay: In vitro binding affinity using [3H]prazosin as radioligand against alpha-1D adrenergic receptor expressed in LTK cell; format: cell-based
T1 sequence (P23944 whole entry): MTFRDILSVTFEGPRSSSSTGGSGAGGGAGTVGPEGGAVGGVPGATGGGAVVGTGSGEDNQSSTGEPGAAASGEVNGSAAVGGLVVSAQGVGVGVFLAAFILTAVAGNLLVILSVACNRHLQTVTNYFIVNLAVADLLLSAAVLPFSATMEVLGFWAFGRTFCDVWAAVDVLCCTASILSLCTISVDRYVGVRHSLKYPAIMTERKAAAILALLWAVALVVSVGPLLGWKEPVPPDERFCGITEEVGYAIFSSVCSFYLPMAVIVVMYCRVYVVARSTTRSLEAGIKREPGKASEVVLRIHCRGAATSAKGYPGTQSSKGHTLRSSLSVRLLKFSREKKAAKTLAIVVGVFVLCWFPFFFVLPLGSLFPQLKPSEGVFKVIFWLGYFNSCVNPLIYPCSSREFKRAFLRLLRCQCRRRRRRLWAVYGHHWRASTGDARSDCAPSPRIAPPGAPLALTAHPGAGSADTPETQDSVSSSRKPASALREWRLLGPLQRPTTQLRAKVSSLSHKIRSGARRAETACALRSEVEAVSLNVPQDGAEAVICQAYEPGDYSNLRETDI
In short: (§1)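 Membranes from mouse LTK- fibroblasts stably expressing cloned hamster α1B or rat α1D, grown in roller bottles, frozen in liquid N2 and stored at -70 °C. Incubated with [3H]-prazosin ~200 pM, ~0.1 mg protein per tube, in 50 mM Tris-HCl pH 7.4 for 60 min at 25 °C; nonspecific binding defined by 10^-5 M phentolamine (final).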

[2] = molecular target: T2, Alpha-1A adrenergic receptor (Rattus norvegicus, UniProt P43140); assay: In vitro binding affinity using [3H]prazosin as radioligand against alpha-1A adrenergic receptor
T2 sequence (P43140 whole entry): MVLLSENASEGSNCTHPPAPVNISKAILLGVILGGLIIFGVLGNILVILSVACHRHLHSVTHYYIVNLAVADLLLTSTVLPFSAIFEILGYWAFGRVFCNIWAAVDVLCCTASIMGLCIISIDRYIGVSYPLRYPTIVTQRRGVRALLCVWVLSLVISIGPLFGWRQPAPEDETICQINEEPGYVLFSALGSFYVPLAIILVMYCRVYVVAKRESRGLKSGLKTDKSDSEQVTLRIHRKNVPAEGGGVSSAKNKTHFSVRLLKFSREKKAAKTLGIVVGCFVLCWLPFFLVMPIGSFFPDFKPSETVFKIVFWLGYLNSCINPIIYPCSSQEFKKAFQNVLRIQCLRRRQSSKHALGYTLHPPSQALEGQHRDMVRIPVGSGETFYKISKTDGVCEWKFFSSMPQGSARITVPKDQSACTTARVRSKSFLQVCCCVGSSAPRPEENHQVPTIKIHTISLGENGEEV
In short: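 Binding to pharmacologically defined α1A site in rat submaxillary gland membranes; [3H]-prazosin ~200 pM, nonspecific binding with 10^-5 M phentolamine (final); ~0.1 mg protein per tube in 50 mM Tris-HCl pH 7.4, 60 min at 25 °C.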

[3] = molecular target: T3, Alpha-1B adrenergic receptor (Mesocricetus auratus, UniProt P18841); assay: In vitro binding affinity using [3H]prazosin as radioligand against alpha-1B adrenergic receptor expressed in LTK cell; format: cell-based; in short: as §1
T3 sequence (P18841 whole entry): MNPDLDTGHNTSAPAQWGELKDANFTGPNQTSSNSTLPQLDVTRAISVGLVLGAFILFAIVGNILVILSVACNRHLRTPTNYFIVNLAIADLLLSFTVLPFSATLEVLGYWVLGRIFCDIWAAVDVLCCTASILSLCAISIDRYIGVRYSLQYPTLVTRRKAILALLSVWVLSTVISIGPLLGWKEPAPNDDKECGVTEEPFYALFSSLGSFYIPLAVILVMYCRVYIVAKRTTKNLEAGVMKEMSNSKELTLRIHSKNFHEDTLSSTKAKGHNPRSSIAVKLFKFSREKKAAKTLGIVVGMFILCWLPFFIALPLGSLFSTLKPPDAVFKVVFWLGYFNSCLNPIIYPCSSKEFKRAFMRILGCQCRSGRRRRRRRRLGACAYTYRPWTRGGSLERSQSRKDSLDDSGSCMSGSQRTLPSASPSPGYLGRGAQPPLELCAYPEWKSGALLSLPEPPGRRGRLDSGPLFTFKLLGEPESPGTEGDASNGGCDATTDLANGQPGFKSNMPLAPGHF

Cricetulus griseus = species: Cricetulus griseus; assay: Ratio between Ki(alpha-1b)/Ki(alpha1A)

Row | SMILES | Ki [1] | Ki [2] | Ki [3] | Selectivity ratio (Cricetulus griseus)
1 | COc1cccc2c1CCC1CN(CCn3c(=O)[nH]c4c(oc5ccccc54)c3=O)CC21 (cis isomer) | 0.68 nM | 2.17 nM | 5.39 nM | 2.48
2 | COc1cccc2c1CCC1CN(CCn3c(=O)[nH]c4c(sc5ccccc54)c3=O)CC21 (stereo in doubt; 18) [listing 1 of 2 here] |  |  |  | 4
3 | COc1cccc2c1CC[C@H]1CN(CCn3c(=O)[nH]c4c(sc5nc(-c6ccccc6)cnc54)c3=O)C[C@@H]21 | 160 nM | 153 nM | 1850 nM | 12
4 | COc1cccc2c1CC[C@H]1CN(CCn3c(=O)[nH]c4c(sc5ccc(C#N)cc54)c3=O)C[C@@H]21 | 0.59 nM | 1.64 nM | 14.3 nM | 8.7
5 | COc1cccc2c1CC[C@H]1CN(CCn3c(=O)[nH]c4c(sc5c(Cl)ccnc54)c3=O)C[C@@H]21 | 4.16 nM | 3.13 nM | 61.6 nM | 19.7
6 | COc1cccc2c1CCC1CN(CCn3c(=O)[nH]c4c(sc5ccccc54)c3=O)CC21 (stereo in doubt; 21) [listing 1 of 2 here] | 0.63 nM | 1.08 nM | 3.43 nM | 
7 | COc1cccc2c1CC[C@H]1CN(CCn3c(=O)[nH]c4c(sc5ccc(C)cc54)c3=O)C[C@@H]21 | 1.04 nM | 2.16 nM | 4.26 nM | 1.97
8 | COc1cccc2c1CC[C@H]1CN(CCn3c(=O)[nH]c4c(sc5cccc(C#N)c54)c3=O)C[C@@H]21 | 6.6 nM | 3.3 nM | 35.8 nM | 10.8
9 | COc1cnc2sc3c(=O)n(CCN4C[C@@H]5CCc6c(OC)cccc6[C@@H]5C4)c(=O)[nH]c3c2n1 | 1.1 nM | 0.35 nM | 3.73 nM | 10.6
10 | COc1cccc2c1CC[C@H]1CN(CCn3c(=O)[nH]c4c(sc5ccc(Cl)cc54)c3=O)C[C@@H]21 | 0.31 nM | 0.44 nM | 1.91 nM | 4.34
11 | COc1cccc2c1CC[C@H]1CN(CCn3c(=O)[nH]c4c(sc5ccncc54)c3=O)C[C@@H]21 | 0.28 nM | 0.33 nM | 4.63 nM | 14
12 | COc1cccc2c1CCC1CN(CCn3c(=O)[nH]c4c(sc5ccccc54)c3=O)CC21 (stereo in doubt; 18) [listing 2 of 2 here] | 0.37 nM | 0.64 nM | 2.57 nM | 
13 | COc1cccc2c1CCC1CN(CCn3c(=O)[nH]c4c(sc5ccccc54)c3=O)CC21 (stereo in doubt; 21) [listing 2 of 2 here] |  |  |  | 3.17
14 | COc1cccc2c1CC[C@H]1CN(CCn3c(=O)[nH]c4c(sc5cccc(C)c54)c3=O)C[C@@H]21 | 0.88 nM | 1.29 nM | 6.95 nM | 5.38
15 | COc1cccc2c1CC[C@H]1CN(CCn3c(=O)[nH]c4c(sc5ncc(-c6ccccc6)nc54)c3=O)C[C@@H]21 | 19.8 nM | 3.91 nM | 120 nM | 30.7
16 | COc1cccc2c1CC[C@H]1CN(CCn3c(=O)[nH]c4c(sc5ncncc54)c3=O)C[C@@H]21 | 2.08 nM | 0.68 nM | 15.5 nM | 22.8
17 | COc1cccc2c1CC[C@H]1CN(CCn3c(=O)[nH]c4c(sc5cccc(Cl)c54)c3=O)C[C@@H]21 | 1.32 nM | 0.51 nM | 3.15 nM | 6.17
18 | COc1cccc2c1CC[C@H]1CN(CCn3c(=O)[nH]c4c(sc5nc(C)cnc54)c3=O)C[C@@H]21 | 2.31 nM | 0.49 nM | 13.5 nM | 27.5

Row | SMILES | Ki [1] | Ki [2] | Ki [3] | Selectivity ratio (Cricetulus griseus)
19 | COc1cccc2c1CC[C@H]1CN(CCn3c(=O)[nH]c4c(sc5cc(C#N)ccc54)c3=O)C[C@@H]21 | 0.74 nM | 0.4 nM | 6.2 nM | 15.5
20 | COc1cccc2c1CC[C@H]1CN(CCn3c(=O)[nH]c4c(sc5c(OC)ccnc54)c3=O)C[C@@H]21 | 1.41 nM | 0.79 nM | 6.69 nM | 8.45
21 | COc1cccc2c1CC[C@H]1CN(CCn3c(=O)[nH]c4c(sc5cc(C(N)=O)ccc54)c3=O)C[C@@H]21 | 0.27 nM | 0.29 nM | 0.86 nM | 2.9
22 | COc1cccc2c1CC[C@H]1CN(CCn3c(=O)[nH]c4c(sc5c(C#N)cccc54)c3=O)C[C@@H]21 | 2.08 nM | 6.35 nM | 26.9 nM | 4.24
23 | COc1cccc2c1CC[C@H]1CN(CCn3c(=O)[nH]c4c(sc5cccc(OC)c54)c3=O)C[C@@H]21 | 1.07 nM | 0.77 nM | 3.1 nM | 4
24 | COc1cccc2c1CC[C@H]1CN(CCn3c(=O)[nH]c4c(sc5ccccc54)c3=O)C[C@@H]21 (stereo in doubt; 23) |  |  |  | 1.55
25 | COc1cccc2c1CC[C@H]1CN(CCn3c(=O)[nH]c4c(sc5nccnc54)c3=O)C[C@@H]21 | 2.06 nM | 0.72 nM | 12.5 nM | 17.3
26 | COc1ccc2sc3c(=O)n(CCN4C[C@@H]5CCc6c(OC)cccc6[C@@H]5C4)c(=O)[nH]c3c2n1 | 1.1 nM | 0.66 nM | 3 nM | 4.5
27 | COc1cccc2c1CC[C@H]1CN(CCn3c(=O)[nH]c4c(sc5ccc(C(N)=O)cc54)c3=O)C[C@@H]21 | 0.51 nM | 0.52 nM | 6.34 nM | 12.2
28 | COc1cccc2c1CC[C@H]1CN(CCn3c(=O)[nH]c4c(sc5c(Cl)cccc54)c3=O)C[C@@H]21 | 25 nM | 98.9 nM | 1220 nM | 12.3
29 | COc1cccc2c1CC[C@H]1CN(CCn3c(=O)[nH]c4c(sc5ccc(C(=O)N(C)C)cc54)c3=O)C[C@@H]21 | 0.63 nM | 0.28 nM | 1.7 nM | 6.07
30 | COC(=O)c1ccc2sc3c(=O)n(CCN4C[C@@H]5CCc6c(OC)cccc6[C@@H]5C4)c(=O)[nH]c3c2c1 | 2.84 nM | 4.75 nM | 14.3 nM | 3.01
31 | COc1cccc2c1CC[C@H]1CN(CCn3c(=O)[nH]c4c(sc5cnccc54)c3=O)C[C@@H]21 | 0.37 nM | 0.53 nM | 3.33 nM | 6.28
32 | COc1cccc2c1CC[C@H]1CN(CCn3c(=O)[nH]c4c(sc5ccc([N+](=O)[O-])cc54)c3=O)C[C@@H]21 | 1.31 nM | 1.28 nM | 8.49 nM | 6.64
33 | COc1cccc2c1CC[C@H]1CN(CCn3c(=O)[nH]c4c(sc5ccccc54)c3=O)C[C@@H]21 (stereo in doubt; 22) |  |  |  | 5.57
34 | COc1cccc2c1CC[C@H]1CN(CCn3c(=O)[nH]c4c(sc5nc(C)c(C)nc54)c3=O)C[C@@H]21 | 3.28 nM | 0.39 nM | 13.9 nM | 35.6
35 | COc1cccc2c1CCC1CN(CCCCn3c(=O)[nH]c4c(sc5ccccc54)c3=O)CC21 (cis isomer) | 4.77 nM | 7.43 nM | 9.95 nM | 1.33
